ChEMBL document CHEMBL4373710, “DNA Structural Alteration Leading to Antibacterial Properties of 6-Nitroquinoxaline Derivatives” (J Med Chem, 2019)
≈ marks a conversion by molar mass, not a printed value. Calls of active or inactive are those of the source. The rule behind the calls is not given here.

Columns and labels:
HEK293 = assay: Cytotoxicity against HEK293 cells measured after 24 hrs by MTT assay; format: cell-based; details: Homo sapiens, HEK293, 24 h
How it was run: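 HEK 293 cells, 4000/well, seeded overnight in DMEM + 10% FBS at 37°C in CO2; compound dose series for 24 h (final DMSO <0.5%, DMSO-only control). MTT at 1 mg/mL final for 3 h, formazan dissolved in DMSO, absorbance 595 nm; IC50 from triplicate OD data.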

[1] = Antibacterial activity against Arthrobacter chlorophenolicus A6MTCC3706 by broth microdilution assay; format: functional; details: Pseudarthrobacter chlorophenolicus
How it was run: (§1)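 Broth microdilution per CLSI; 5×10^5 cfu/mL bacteria in LB broth; compounds from DMSO stocks, final DMSO under 0.6%, with DMSO control. Plates incubated at the strain's recommended growth temperature and time; growth read as OD600.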

Staphylococcus aureus = assay: Antibacterial activity against Staphylococcus aureus MTCC737 measured after 6 hrs by broth microdilution assay; format: functional; details: MTCC737, 6 h; how it was run: as §1
Escherichia coli = assay: Antibacterial activity against Escherichia coli MTCC1916 by broth microdilution assay; format: functional; how it was run: as §1
[2] = test system: Staphylococcus epidermidis; assay: Antibacterial activity against Staphylococcus epidermidis MTCC3615 by broth microdilution assay; format: functional; how it was run: as §1
Pseudomonas aeruginosa = assay: Antibacterial activity against Pseudomonas aeruginosa MTCC1688 by broth microdilution assay; format: functional; how it was run: as §1
DNA [3] = assay: Binding affinity to Escherichia coli pBR322 DNA assessed as DNA compaction up to 5:1 compound to DNA ratio by atomic force microscopic analysis; format: nucleic-acid assay
How it was run: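 Supercoiled pBR322 plasmid treated with compound at [compound]:[DNA bp] ratios from 0.5:1 up to 5:1, imaged by AFM; DNA height measured.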

Calf thymus DNA [4] = assay: Binding affinity to calf thymus DNA by isothermal titration calorimetric analysis; format: nucleic-acid assay; details: Bos taurus
[5] = Solubility of the compound in pH 7 phosphate buffer at 100 uM by UV absorption spectra analysis; format: physicochemical; details: pH 7, 100 µM
Calf thymus DNA [6] = assay: Binding affinity to calf thymus DNA assessed as change in B-DNA structure at 15 to 60 uM by circular dichroism method; format: nucleic-acid assay; details: Bos taurus
Calf thymus DNA [7] = assay: Binding affinity to calf thymus DNA assessed as appearance of induced CD at 15 to 60 uM by circular dichroism method; format: nucleic-acid assay; details: Bos taurus
[8] = Binding affinity to pCDNA 3.1 (unknown origin) assessed as DNA unwinding effect up to 6:1 compound to DNA ratio measured after 16 hrs by EtBr staining agarose gel shift assay
How it was run: (§2)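 pCDNA3.1 plasmid (amplified in E. coli DH5α), 40 µM, in 50 mM NaP pH 7, 10 mM NaCl, mixed with compound at set compound:DNA base-pair ratios; 16 h at 37°C. Run on 1% agarose at 50 V ~3 h, stained with EtBr 1 µg/mL for 5 min, imaged.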

[9] = Binding affinity to pCDNA 3.1 (unknown origin) assessed as DNA unwinding effect at 1:1 to 5:1 compound to DNA ratio measured after 16 hrs by EtBr staining agarose gel shift assay; how it was run: as §2
DNA [10] = assay: Inhibition of ethidium bromide binding to Staphylococcus aureus DNA by fluorescence assay; format: nucleic-acid assay
How it was run: (§3)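 Fluorescence intercalator displacement: S. aureus genomic DNA 10 µM plus EtBr 5 µM in 10 mM NaP pH 7, 10 mM NaCl, 1% DMSO, at 25 and 37 °C; titrated with 2.5–100 µM compound. Excitation 480 nm, emission 520–700 nm, inner-filter corrected, triplicates; Stern–Volmer analysis, F0/F = 1 + Ksv[Q].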

[11] = Selectivity index, ratio of IC50 for HEK293 cells to MIC for Staphylococcus aureus MTCC737; format: toxicity; details: human, read-out: Selectivity Index
Calf thymus DNA [12] = assay: Binding affinity to calf thymus DNA assessed as change in B-DNA structure at 265 nm by circular dichroism method; format: nucleic-acid assay; details: Bos taurus
Calf thymus DNA [13] = assay: Binding affinity to calf thymus DNA assessed as appearance of induced CD at […] by circular dichroism method; format: nucleic-acid assay; details: Bos taurus
DNA [14] = assay: Inhibition of ethidium bromide binding to Staphylococcus aureus DNA assessed as Stern-Volmer quenching constant by fluorescence assay; format: nucleic-acid assay; how it was run: as §3

What does the source list for `CN(C)CCCNc1nc2cc([N+](=O)[O-])ccc2nc1NCc1ccccc1`?
IC50 (HEK293): 2.74 µg/mL (≈ 7.2 µM); MIC [1]: 7.6 µg/mL (≈ 20 µM); MIC (Staphylococcus aureus): 11.4 µg/mL (≈ 30 µM); MIC (Escherichia coli): 114 µg/mL (≈ 300 µM); MIC [2]: 13.3 µg/mL (≈ 35 µM); MIC (Pseudomonas aeruginosa): 57 µg/mL (≈ 150 µM)

For `COc1ccccc1CNc1nc2ccc([N+](=O)[O-])cc2nc1NCCCN(C)C`, which IC50 (HEK293) is on record?
The IC50 was 36.1 µg/mL (≈ 88 µM).

And the MIC [1]?
The MIC was 6.16 µg/mL (≈ 15 µM).

And the MIC (Staphylococcus aureus)?
Its MIC is 8.21 µg/mL (≈ 20 µM).

What about the MIC (Escherichia coli) of the same compound?
Its MIC is > 200 µg/mL.

And the MIC [2]?
The MIC was 6.16 µg/mL (≈ 15 µM).

And the MIC (Pseudomonas aeruginosa)?
The MIC was > 200 µg/mL.

Which Activity (DNA [3]) does the source give for `O=[N+]([O-])c1ccc2nc(NCc3ccc(C(F)(F)F)cc3)c(N3CCCCC3)nc2c1` here?
The Activity was “inactive”.

And the IC50 (HEK293)?
The IC50 was > 200 µg/mL.

What about the MIC [1] of the same compound?
The MIC was > 200 µg/mL.

What about the MIC (Staphylococcus aureus) of the same compound?
Its MIC is > 200 µg/mL.

And the MIC (Escherichia coli)?
Its MIC is > 200 µg/mL.

What about the MIC [2] of the same compound?
The MIC was > 200 µg/mL.

What about the Activity (Calf thymus DNA [4]) of the same compound?
Its Activity is “inactive”.

And the solubility [5]?
The solubility was “Soluble”.

What about the Activity (Calf thymus DNA [6]) of the same compound?
Its Activity is “inactive”.

And the Activity (Calf thymus DNA [7])?
The Activity was “inactive”.

What about the MIC (Pseudomonas aeruginosa) of the same compound?
Its MIC is > 200 µg/mL.

And the Activity [8]?
Its Activity is “inactive”.

With `CN(C)CCCNc1nc2cc([N+](=O)[O-])ccc2nc1NCc1cccc(Br)c1` as the compound, how does the IC50 (HEK293) read?
Its IC50 is 3.66 µg/mL (≈ 7.97 µM).

And the MIC [1]?
The MIC was 2.29 µg/mL (≈ 4.99 µM).

And the MIC (Staphylococcus aureus)?
The MIC was 4.59 µg/mL (≈ 9.99 µM).

What about the MIC (Escherichia coli) of the same compound?
The MIC was 4.59 µg/mL (≈ 9.99 µM).

And the MIC [2]?
The MIC was 2.29 µg/mL (≈ 4.99 µM).

And the MIC (Pseudomonas aeruginosa)?
The MIC was 13.8 µg/mL (≈ 30 µM).

Which results are given for `CN(C)CCCCNc1nc2cc([N+](=O)[O-])ccc2nc1NCc1ccc(C(F)(F)F)cc1`?
IC50 (HEK293): 9.73 µg/mL (≈ 21 µM); MIC [1]: 3.47 µg/mL (≈ 7.5 µM); MIC (Staphylococcus aureus): 3.47 µg/mL (≈ 7.5 µM); MIC (Escherichia coli): 2.31 µg/mL (≈ 4.99 µM); MIC [2]: 3.47 µg/mL (≈ 7.5 µM); MIC (Pseudomonas aeruginosa): > 230 µg/mL

What does the source list for `CN(C)CCCNc1nc2cc([N+](=O)[O-])ccc2nc1NCc1ccc(Cl)c(C(F)(F)F)c1`?
IC50 (HEK293): 3.26 µg/mL (≈ 6.75 µM); MIC [1]: 1.69 µg/mL (≈ 3.5 µM); MIC (Staphylococcus aureus): 1.69 µg/mL (≈ 3.5 µM); MIC (Escherichia coli): 7.24 µg/mL (≈ 15 µM); MIC [2]: 0.96 µg/mL (≈ 1.99 µM); MIC (Pseudomonas aeruginosa): > 240 µg/mL

Which IC50 (HEK293) does the source give for `CN(C)CCCNc1nc2cc([N+](=O)[O-])ccc2nc1NCc1cc(F)cc(C(F)(F)F)c1` here?
The IC50 was 2.67 µg/mL (≈ 5.72 µM).

What about the MIC [1] of the same compound?
The MIC was 2.33 µg/mL (≈ 5 µM).

What about the MIC (Staphylococcus aureus) of the same compound?
Its MIC is 0.93 µg/mL (≈ 1.99 µM).

And the MIC (Escherichia coli)?
The MIC was 35 µg/mL (≈ 75 µM).

What about the MIC [2] of the same compound?
Its MIC is 1.63 µg/mL (≈ 3.49 µM).

And the MIC (Pseudomonas aeruginosa)?
Its MIC is > 235 µg/mL.

Which IC50 (HEK293) does the source give for `CN(C)CCCNc1nc2cc([N+](=O)[O-])ccc2nc1NCc1ccccc1C(F)(F)F` here?
The IC50 was 24.7 µg/mL (≈ 55 µM).

What about the MIC [1] of the same compound?
The MIC was 2.91 µg/mL (≈ 6.49 µM).

And the MIC (Staphylococcus aureus)?
The MIC was 3.36 µg/mL (≈ 7.49 µM).

What about the MIC (Escherichia coli) of the same compound?
The MIC was 68.3 µg/mL (≈ 152 µM).

What about the MIC [2] of the same compound?
The MIC was 2.24 µg/mL (≈ 4.99 µM).

And the MIC (Pseudomonas aeruginosa)?
Its MIC is > 224 µg/mL.

Which results are given for `CN(C)CCCNc1nc2cc([N+](=O)[O-])ccc2nc1NCc1cccc(C(F)(F)F)c1`?
IC50 (HEK293): 7.99 µg/mL (≈ 17.8 µM); MIC [1]: 1.57 µg/mL (≈ 3.5 µM); MIC (Staphylococcus aureus): 0.89 µg/mL (≈ 1.98 µM); MIC (Escherichia coli): 34.3 µg/mL (≈ 76.5 µM); Activity [9]: Active; MIC [2]: 0.89 µg/mL (≈ 1.98 µM); Ka (Calf thymus DNA [4]): 3.06 ×10⁴ /M; inhibition (DNA [10]): Dose-dependent effect; selectivity ratio [11]: 9; Activity (Calf thymus DNA [12]): Dose-dependent effect; Activity (Calf thymus DNA [13]): Dose-dependent effect; MIC (Pseudomonas aeruginosa): > 200 µg/mL; KSV (DNA [14]): 1.7 ×10⁴ /M

With `CN(C)CCCNc1nc2cc([N+](=O)[O-])ccc2nc1NCc1ccc(Cl)cc1` as the compound, how does the IC50 (HEK293) read?
The IC50 was 10.7 µg/mL (≈ 25.9 µM).

What about the MIC [1] of the same compound?
The MIC was 2.49 µg/mL (≈ 6 µM).

What about the MIC (Staphylococcus aureus) of the same compound?
Its MIC is 3.11 µg/mL (≈ 7.5 µM).

And the MIC (Escherichia coli)?
The MIC was > 207 µg/mL.

And the MIC [2]?
Its MIC is 6.22 µg/mL (≈ 15 µM).

What about the MIC (Pseudomonas aeruginosa) of the same compound?
The MIC was > 207 µg/mL.

For `CN(C)CCCNc1nc2cc([N+](=O)[O-])ccc2nc1NCc1ccccc1Br`, which IC50 (HEK293) is on record?
Its IC50 is 51.9 µg/mL (≈ 113 µM).

And the MIC [1]?
The MIC was 2.76 µg/mL (≈ 6.01 µM).

And the MIC (Staphylococcus aureus)?
The MIC was 3.45 µg/mL (≈ 7.51 µM).

What about the MIC (Escherichia coli) of the same compound?
Its MIC is > 230 µg/mL.

What about the MIC [2] of the same compound?
The MIC was 4.59 µg/mL (≈ 9.99 µM).

And the selectivity ratio [11]?
The selectivity ratio was 15.

And the MIC (Pseudomonas aeruginosa)?
The MIC was > 230 µg/mL.
